Molecules are shown by their SMILES. Where “and” joins values, the source holds several entries; their conditions need not be identical. Identical values can stand only once.

One assay deals with TIR1-IAA1 (Arabidopsis thaliana, UniProt P49677+Q570C0). Put plainly: [3H]-IAA homologous competitive binding, TIR1-IAA1. The following applies: Kd (Mean ± SEM), TIR1-IAA1, homologous competition. Put shortly:
(§1)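 Homologous competition: insect-cell ASK1-TIR1 (0.44 μg) plus E. coli GST-Aux/IAA (1:10 molar), in pH 8.0 Tris binding buffer, >1 h at 4°C. Fixed [³H]-IAA (5, 10, 25 or 100 nM, kept below half the IC50) with rising cold IAA. Filter binding, scintillation counting. Specific binding fitted to a one-site competition model by nonlinear regression. Independent assays run in triplicate.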

The target in assay [1] is T1, TIR1-IAA7 DII (Arabidopsis thaliana, UniProt Q38825+Q570C0, DEL96-243). Put plainly: Surface plasmon resonance, TIR1 over immobilized IAA7 DII peptide. The assay is classed as binding. The following applies: for TIR1 association with the DII peptide (SPR): co-injection of TIR1 with auxin, vs no auxin.
A further assay deals with TIR1-IAA7 K35Q R36Q (Arabidopsis thaliana, UniProt Q38825+Q570C0, K35Q/R36Q). Put plainly: [3H]-IAA binding at 200 nM, TIR1-IAA7 K35Q R36Q. The following applies: 200 nM [3H]-IAA, Lys35Gln Arg36Gln mutant compared to TIR1-IAA7.
The next assay has as its target TIR1-IAA14 (Arabidopsis thaliana, UniProt Q38832+Q570C0). Put plainly: [3H]-IAA homologous competitive binding, TIR1-IAA14. The following applies: TIR1-IAA14, homologous competition. Put shortly:
as §1

A further assay deals with TIR1-IAA28 (Arabidopsis thaliana, UniProt Q570C0+Q9XFM0). Put plainly: [3H]-IAA homologous competitive binding, TIR1-IAA28. The conditions noted are these: Kd (Mean ± SEM), TIR1-IAA28, homologous competition. The gist of the method:
as §1

The next assay has as its target TIR1-DI-DII (Arabidopsis thaliana, UniProt Q38825+Q570C0). In words: [3H]-IAA saturation binding, TIR1-DI-DII. The gist of the method:
(§2)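 Saturation binding: insect-cell ASK1-TIR1 (0.44 μg) with GST-tagged full-length, truncated or degron-mutated IAA protein from E. coli (1:10 molar). Incubated >1 h at 4°C in pH 8.0 Tris/NaCl/glycerol/Tween buffer with at least six [³H]-IAA concentrations either side of the KD. Filter-trapped and scintillation counted; nonspecific binding determined with 1000x cold IAA. KD by nonlinear regression; independent assays in triplicate.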

Another assay has as its system TIR1-slr. Put plainly: [3H]-IAA binding at 200 nM, TIR1-ASK1 with slr. The following applies: 200 nM [3H] IAA, TIR1-ASK1 and slr. Further details: species or system Arabidopsis thaliana. The gist of the method:
(§3)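 ASK1-TIR1 (tagged, co-expressed in Hi5 insect cells) and GST-Aux/IAA or mutant (E. coli), at 0.44 μg and 1:10 molar ratio as applicable, or synthetic biotinylated degron peptide. Incubated >1 h at 4°C in Tris-HCl pH 8.0/200 mM NaCl/10% glycerol/0.1% Tween 20 with [³H]-IAA (20 Ci/mmol). Trapped on PEI-treated glass-fibre filters, washed thrice, scintillation counted. Nonspecific binding determined with 1000x cold IAA.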

The target in another assay is TIR1-bdl (Arabidopsis thaliana, UniProt Q570C0). In words: [3H]-IAA binding at 200 nM, TIR1-ASK1 with bdl. The following applies: 200 nM [3H] IAA, TIR1-ASK1 and bdl. Put shortly: as §3
The next assay concerns the target TIR1-IAA12 GWPPVR (Arabidopsis thaliana, UniProt Q38830+Q570C0, G77R/I76V). In words: [3H]-IAA saturation binding, TIR1-IAA12 GWPPVR. Put shortly:
as §2

Another assay deals with TIR1-IAA17 (Arabidopsis thaliana, UniProt P93830+Q570C0). In words: [3H]-IAA homologous competitive binding, TIR1-IAA17. The following applies: Kd (Mean ± SEM), TIR1-IAA17, homologous competition. Put shortly: as §1
In another assay the target is TIR1-IAA31 (Arabidopsis thaliana, UniProt Q570C0+Q8H174). In words: [3H]-IAA binding, TIR1-IAA31. The gist of the method:
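ASK1-TIR1 (insect cells, 0.44 μg) and full-length GST-IAA31 (E. coli, 1:10 molar) were incubated with [³H]-IAA >1 h at 4°C in pH 8.0 Tris buffer, then filter-bound and scintillation counted. KD came from nonlinear regression of saturation and/or homologous competition binding data; independent assays run in triplicate.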

In a further assay the target is TIR1-IAA3 (Arabidopsis thaliana, UniProt Q38822+Q570C0). Put plainly: [3H]-IAA saturation binding, TIR1-IAA3. The following applies: Kd (Mean ± SEM). The gist of the method: as §2
A further assay has as its target T2, TIR1-IAA7 (Arabidopsis thaliana, UniProt Q38825+Q570C0).
T2 sequence (Q570C0 1-594): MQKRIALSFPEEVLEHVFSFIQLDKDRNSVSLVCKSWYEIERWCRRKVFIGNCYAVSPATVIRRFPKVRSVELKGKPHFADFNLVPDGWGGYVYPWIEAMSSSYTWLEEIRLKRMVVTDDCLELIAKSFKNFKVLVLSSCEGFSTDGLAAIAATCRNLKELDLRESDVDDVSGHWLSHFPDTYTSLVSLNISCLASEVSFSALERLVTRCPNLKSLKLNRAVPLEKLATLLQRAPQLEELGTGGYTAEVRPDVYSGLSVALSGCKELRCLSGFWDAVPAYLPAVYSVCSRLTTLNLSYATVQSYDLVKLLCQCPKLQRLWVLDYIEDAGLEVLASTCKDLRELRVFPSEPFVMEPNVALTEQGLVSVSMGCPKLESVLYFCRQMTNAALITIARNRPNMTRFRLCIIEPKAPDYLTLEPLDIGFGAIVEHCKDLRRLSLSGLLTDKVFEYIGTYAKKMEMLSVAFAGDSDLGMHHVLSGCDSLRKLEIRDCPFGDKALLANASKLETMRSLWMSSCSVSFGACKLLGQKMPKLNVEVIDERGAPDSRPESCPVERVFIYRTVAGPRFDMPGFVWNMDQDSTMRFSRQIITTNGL
T2 sequence (Q39255 1-160 partner): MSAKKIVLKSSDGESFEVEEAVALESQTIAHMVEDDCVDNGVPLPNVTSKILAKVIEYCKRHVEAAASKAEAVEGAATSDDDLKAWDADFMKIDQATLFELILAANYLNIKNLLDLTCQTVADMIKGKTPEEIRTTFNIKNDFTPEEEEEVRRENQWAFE
T2 sequence (Q38825 1-243): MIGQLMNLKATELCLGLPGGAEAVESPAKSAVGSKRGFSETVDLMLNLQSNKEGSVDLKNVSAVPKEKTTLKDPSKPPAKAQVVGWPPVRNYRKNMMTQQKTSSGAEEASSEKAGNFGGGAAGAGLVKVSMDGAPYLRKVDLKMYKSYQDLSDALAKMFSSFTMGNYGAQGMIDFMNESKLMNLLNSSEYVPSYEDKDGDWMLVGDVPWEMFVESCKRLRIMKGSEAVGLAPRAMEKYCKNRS
Put plainly: [3H]-IAA radioligand binding. Put shortly:
(§4)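 ASK1-TIR1 or ASK1-AFB5 (0.44 μg, insect cells) with E. coli GST-IAA7 (1:10 molar), >1 h at 4°C in pH 8.0 Tris binding buffer. KD from [³H]-IAA saturation binding. Ki from competition with cold 1-NAA, 2,4-D or picloram against fixed [³H]-IAA (5–100 nM), fitted to a one-site competition model by nonlinear regression. Filter binding with scintillation read-out; triplicates.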

A further assay deals with AFB5-IAA7 (Arabidopsis thaliana, UniProt Q38825+Q9LTX2). Put plainly: [3H]-IAA radioligand binding. Put shortly:
as §4

The target in assay [2] is T1, TIR1-IAA7 DII. Put plainly: [3H]-IAA saturation binding, TIR1 with biotinylated IAA7 DII peptide. The conditions noted are these: Kd (Mean ± SEM), TIR1-biotinylated peptide DII of IAA7, saturation binding.
The target in a further assay is TIR1 (Arabidopsis thaliana, UniProt Q570C0). Put plainly: [3H]-IAA binding at 200 nM, TIR1 alone. The following applies: 200 nM [3H] IAA. The gist of the method: as §3
Another assay has as its target IAA7 DII (Arabidopsis thaliana, UniProt Q38825). Put plainly: [3H]-IAA binding at 200 nM, IAA7 DII peptide alone. The following applies: 200 nM [3H] IAA. Put shortly: as §3
Another assay concerns the target TIR1-IAA7^axr2-1 (Arabidopsis thaliana, UniProt Q38825+Q570C0, P87S). Put plainly: [3H]-IAA binding at 200 nM, TIR1-IAA7 axr2-1. The following applies: 200 nM [3H] IAA. The gist of the method:
as §3

Another assay deals with TIR1-IAA7 K35Q (Arabidopsis thaliana, UniProt Q38825+Q570C0, K35Q). In words: [3H]-IAA binding at 200 nM, TIR1-IAA7 K35Q. The conditions noted are these: 200 nM [3H]-IAA, Lys35Gln mutant compared to TIR1-IAA7.
In a further assay the target is IAA7 (Arabidopsis thaliana, UniProt Q38825). In words: [3H]-IAA binding at 200 nM, IAA7 alone. The following applies: 200 nM [3H] IAA. The gist of the method:
as §3

The test system of assay [3] is Arabidopsis wild type plants (Col-0). Put plainly: Root elongation assay of seedlings. It is filed as in vivo, Arabidopsis thaliana. The conditions noted are these: 40 or 80 nM 2,4-D, 4 days, Col-0 seedlings. The gist of the method:
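Seedlings grown 5 days on MS medium, then transferred to medium with 2,4-D. Root elongation was measured after 4 more days and expressed as a proportion of growth without auxin. Col-0, tir1-1 and tir1-1 afb2-3 were tested; error bars are STDEV.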

For another assay, the target named is T3, TIR1-IAA7 interaction (Arabidopsis thaliana, UniProt Q38825+Q570C0).
T3 sequence (Q570C0 1-594): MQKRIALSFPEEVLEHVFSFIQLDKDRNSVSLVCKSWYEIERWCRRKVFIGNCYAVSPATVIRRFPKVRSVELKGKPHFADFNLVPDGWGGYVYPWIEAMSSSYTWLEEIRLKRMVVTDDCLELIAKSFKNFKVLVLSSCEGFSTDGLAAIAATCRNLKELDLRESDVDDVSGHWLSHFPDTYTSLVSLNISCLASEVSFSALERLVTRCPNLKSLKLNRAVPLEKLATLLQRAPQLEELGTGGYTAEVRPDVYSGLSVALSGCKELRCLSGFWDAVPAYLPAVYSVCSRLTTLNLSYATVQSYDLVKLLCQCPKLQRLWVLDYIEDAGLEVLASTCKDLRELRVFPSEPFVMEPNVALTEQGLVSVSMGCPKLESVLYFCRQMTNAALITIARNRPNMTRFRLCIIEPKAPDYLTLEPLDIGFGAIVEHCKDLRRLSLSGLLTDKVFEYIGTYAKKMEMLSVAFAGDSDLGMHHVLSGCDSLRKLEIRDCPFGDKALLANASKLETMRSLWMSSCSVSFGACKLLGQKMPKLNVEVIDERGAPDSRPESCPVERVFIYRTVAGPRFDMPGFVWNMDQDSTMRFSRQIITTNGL
T3 sequence (Q38825 1-243): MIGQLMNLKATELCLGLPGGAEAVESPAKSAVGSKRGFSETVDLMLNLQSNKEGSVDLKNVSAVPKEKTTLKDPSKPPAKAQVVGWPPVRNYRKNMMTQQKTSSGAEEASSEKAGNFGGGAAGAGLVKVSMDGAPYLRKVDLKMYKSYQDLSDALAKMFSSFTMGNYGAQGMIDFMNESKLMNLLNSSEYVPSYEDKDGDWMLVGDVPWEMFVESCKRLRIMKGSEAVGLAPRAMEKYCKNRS
Put plainly: LexA yeast two-hybrid, auxin-induced TIR1-IAA7 interaction. It is filed as cell-based. The following applies: 50 μM auxins in selective media.

As for `O=C(O)Cc1c[nH]c2ccccc12` [IAA, Indole-3-acetic acid], the Kd at TIR1-IAA1 is 44.3 ± 6.67 nM; at TIR1-IAA14 it was 10.1 nM; on TIR1-IAA28, ~75 nM and 75 nM; at TIR1-DI-DII it was 13.8 ± 4.63 nM; at TIR1-IAA12 GWPPVR, 72.5 ± 21.6 nM; at TIR1-IAA17, 33 ± 3 nM. The Kd at TIR1-IAA31 is above 1000 nM; on TIR1-IAA3 it was 17 ± 3.43 nM; at TIR1-IAA7, 17.8 ± 7.81 nM; at AFB5-IAA7, 51.3 ± 12.6 nM; at TIR1-IAA7 DII [2] it was 218 nM. Besides, the “TIR1 association with the DII peptide (SPR)” value on TIR1-IAA7 DII [1] is listed as “enhanced association with the peptide”. Further, the auxin binding diminished entry on TIR1-IAA7 K35Q R36Q and on TIR1-IAA7 K35Q was “around 50%” each time. In addition, the “specific binding of [3H] IAA” value in the assay with TIR1-slr and at TIR1-bdl was “abolish specific auxin binding” throughout. In addition, the “binding of [3H] IAA” value at TIR1 was “lacked appreciable binding”; on IAA7 DII it was “lacked appreciable binding”; at TIR1-IAA7^axr2-1, “did not bind auxin”; on IAA7 it was “lacked appreciable binding”.
As for `O=C(O)COc1ccc(Cl)cc1Cl` [2,4-D, 2,4-dichlorophenoxyacetic acid], on TIR1-IAA7 DII [1] (50 μM ligand concentration), the “dissociation of the TIR1-IAA7 DII complex (SPR)” value was “much more rapid dissociation rate”. Further, the “TIR1 association with the DII peptide (SPR)” value on TIR1-IAA7 DII [1] is “enhanced association with the peptide”. Further, the Ki on TIR1-IAA7 (Ki (Mean ± SEM), TIR1-IAA7, cold competitor vs [3H] IAA) lay in the range of 248 to 1000 nM. In addition, the root elongation entry in assay [3] is “inhibits root growth elongation”. The “TIR1-IAA7 interaction in yeast (β-galactosidase expression)” value on TIR1-IAA7 interaction is recorded as “promoted TIR1-IAA7 interaction, but not to the same extent as IAA”.

These data come from publication PMC3331960 (Nature chemical biology, 2012).
